2 compounds from ChEMBL document CHEMBL4334444, “Studies of Jatrogossone A as a Reactive Oxygen Species Inducer in Cancer Cellular Models” (J Nat Prod, 2019) can be followed below.

As usually defined, the inhibition is the percentage by which the read-out fell short of the control. Usually IC50 stands for the concentration at which inhibition is half-maximal.

One series relates to K562. In words: Antiproliferative activity against human K562 cells assessed as reduction in cell viability at 0.1 to 250 uM by CellTiter-Glo assay. It counts as functional, cell-based. The essentials: (§1)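 CellTiter-Glo luminescent viability readout. Cells kept at 37 °C under 5% CO2. HMEC primary cells grown in basal medium with growth kit; leukemia lines and murine BCR-ABL (WT, Bax/Bak DKO) cultured per earlier description. Positive controls: staurosporine 25 μM, gambogic acid 10 μM, a toxic quinoline. At least two biological replicates in technical triplicate; luminescence normalized to untreated controls; EC50 computed.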
(In ATP-based viability assays light output follows the ATP content of the culture.)

The next series concerns SEM cells. In words: Antiproliferative activity against human SEM cells assessed as reduction in cell viability at 0.1 to 250 uM by CellTiter-Glo assay. It counts as functional, cell-based. The essentials: as §1
Series [1] has as its system MCF7. In words: Induction of mitochondrial membrane potential loss in human MCF7 cells at 4 uM after 24 to 48 hrs by TMRM staining based flow cytometric analysis. It counts as functional, cell-based. The essentials: (§2)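 TMRM flow cytometry. KOPN-8 (4 × 10^4 or 5 × 10^5 per well) or MCF-7 (2 × 10^4 or 2 × 10^5 per well) were seeded 24 h, then treated 24–48 h. FCCP 10 μM was added 10 min before staining as positive control. Cells were stained with TMRM 100 nM for 0.5 h, then PBS-washed, resuspended in PBS with 1% FBS and analysed by flow cytometry; DAPI flagged compromised cells.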

A further series relates to Raji. In words: Antiproliferative activity against human Raji cells assessed as reduction in cell viability at 0.1 to 250 uM by CellTiter-Glo assay. It is filed as functional, cell-based. The essentials: as §1
Series [2] relates to HMEC. In words: Cytotoxicity against human HMEC cells assessed as reduction in cell viability at 0.1 to 250 uM by CellTiter-Glo assay. It is filed as cell-based. In short, it runs like this:
as §1

In series [3] the test system is MCF7. In words: Upregulation of Trx expression in human MCF7 at 10 uM after 3 to 6 hrs by Western blot analysis. It is filed as functional, cell-based. In short, it runs like this: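 Western blot of KOPN-8 or MCF-7 lysates, 30 μg protein per lane on 4–12% Bis-Tris SDS-PAGE and transferred to nitrocellulose. Blots were probed with an oxidative stress defense antibody cocktail (catalase, SOD1, Trx, smooth muscle actin) and tubulin, and detected with IR-dye secondaries on a LI-COR Odyssey.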

Series [4] has as its system HMEC. In words: Cytotoxicity against human HMEC cells assessed as cell detachment. It counts as cell-based.
Series [5] has as its system B-ALL. In words: Antiproliferative activity against mouse B-ALL cells harboring Bax/Bak double knockout mutant assessed as reduction in cell viability at 0.1 to 250 uM by CellTiter-Glo assay. It counts as functional, cell-based. In short, it runs like this: as §1
The subject of series [6] is KOPN-8. In words: Induction of apoptosis in human KOPN8 cells assessed as increase in cleaved PARP 1 level at 1 to 10 uM after 3 hrs by Western blot analysis. It counts as functional, cell-based. In short, it runs like this:
(§3)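 Western blot of KOPN-8 and MCF-7 lysates made in RIPA-type buffer (Tris pH 7.5, Triton X-100, deoxycholate, SDS) with protease and phosphatase inhibitors. 30 μg protein per lane was run on 4–12% Bis-Tris SDS-PAGE and transferred to nitrocellulose. Blots were probed for cleaved caspase-7 and PARP-1 and detected with IR-dye secondaries. Menadione served as positive control: 10 μM in KOPN-8, 30 μM in MCF-7. Blots are representative of three independent experiments.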
For orientation: Immunoblotting shows a protein as a band on a membrane.

Series [7] concerns PBMC. In words: Cytotoxicity against human PBMC cells assessed as reduction in cell viability at 0.1 to 250 uM by CellTiter-Glo assay. It counts as cell-based. In short, it runs like this: as §1
The subject of series [8] is KOPN-8. In words: Cell cycle arrest in human KOPN8 cells assessed as decrease in accumulation at G1/G0 phase at 10 uM incubated for 24 hrs by propidium iodide staining based flow cytometric analysis relative to control. It is filed as functional. The settings on record: KOPN-8, 24 h. In short, it runs like this:
(§4)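 KOPN-8 plated at 1.00 × 10^6 cells/plate, held 12 h at 37 °C, treated 24 h at 10 μM; DMSO vehicle and 2 μM staurosporine as controls. Cells fixed in cold methanol, RNase-treated, stained with PI (50 μg/mL); cell-cycle distribution by flow cytometry.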

A short description of series [9]: Stability in CH3CN assessed as micheal adduct formation by measuring intact compound incubated for 16 hrs in presence of glutathione by LC-MS analysis. It counts as physicochemical.
Series [10] relates to MCF7. In words: Induction of apoptosis in human MCF7 cells assessed as increase in cleaved PARP 1 level at 1 to 100 uM after 24 hrs by Western blot analysis. It counts as functional, cell-based. The essentials: as §3
In series [11] the test system is PBMC. In words: Cytotoxicity against human PBMC cells assessed as cell viability at >100 uM by CellTiter-Glo assay. It counts as cell-based. In short, it runs like this:
as §1

Series [12] concerns KOPN-8. In words: Cell cycle arrest in human KOPN8 cells assessed as decrease in accumulation at S phase at 10 uM incubated for 24 hrs by propidium iodide staining based flow cytometric analysis relative to control. It counts as functional. The settings on record: KOPN-8, 24 h. The essentials:
as §4
Background: A flow cytometer gives signals particle by particle.

Series [13] relates to B-ALL. In words: Cytotoxicity against BCR-ABL p185-positive mouse B-ALL cells transfected with empty vector assessed as inhibition of cell viability after 24 hrs by AnnexinV-FITC/propidium iodide staining based flow cytometric analysis. It counts as functional.
Series [14] relates to B-ALL. In words: Cytotoxicity against BCR-ABL p185-positive mouse B-ALL cells overexpressing human BFL-1 assessed as inhibition of cell viability after 24 hrs by AnnexinV-FITC/propidium iodide staining based flow cytometric analysis. It is filed as functional.
A further series relates to MDA-MB-231. In words: Induction of ROS colocalization in mitochondria of human MDA-MB-231 cells at 30 uM incubated for 1 hr in presence of NAC by CellROX green reagent/mitotracker deep red staining based confocal microscopic method. It is filed as functional, cell-based. In short, it runs like this: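 MDA-MB-231 plated at 4 × 10^4/well in phenol-red-free medium, 12 h at 37 °C; for rescue, NAC 100 μM pretreatment 0.5 h. Compound 30 μM or DMSO for 1 h, then CellROX green 5 μM final, MitoTracker Deep Red 250 nM, Hoechst 33342 500 nM (0.5 h before imaging). Washed twice, live spinning-disk confocal at 63×; two independent experiments.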

A further series deals with U2OS. In words: Antiproliferative activity against human U2OS assessed as reduction in cell viability at >10 uM by CellTiter-Glo assay. It counts as functional, cell-based. The essentials:
as §1

The nature of series [15]: Stability in CH3CN assessed as micheal adduct formation by measuring intact compound incubated for 16 hrs in presence of glutathione by NMR analysis. It is filed as physicochemical.
A short description of series [16]: Stability in CH3CN assessed as micheal adduct formation by measuring intact compound incubated for 16 hrs in presence of NAC by LC-MS analysis. It is filed as physicochemical.
In series [17] the test system is KOPN-8. In words: Induction of apoptosis in human KOPN8 cells assessed as early apoptotic cells at 10 uM after 24 hrs by Annexin V-FITC and propidium iodide staining based flow cytometry. It is filed as functional, cell-based. The essentials: (§5)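 KOPN-8 cells were plated at 1.00 × 10^6 per plate and held 12 h at 37 °C, then treated 24 h; positive control 2 μM staurosporine, vehicle DMSO. Cells were stained with Annexin V-FITC and PI and analysed by flow cytometry (FACSCalibur). Profiles are representative of three independent biological replicates.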

Series [18] has as its system KOPN-8. In words: Induction of apoptosis in human KOPN8 cells assessed as decrease in viable cells at 10 uM after 24 hrs by Annexin V-FITC and propidium iodide staining based flow cytometry. It counts as functional, cell-based. In short, it runs like this: as §5
A short description of series [19]: Protein binding in human plasma. It is filed as ADME, cell-free. The following applies: read-out: PPB (converted).
Series [20] relates to KOPN-8. In words: Induction of mitochondrial membrane potential loss in human KOPN8 cells at 10 uM after 24 to 48 hrs by TMRM staining based flow cytometric analysis. It counts as functional, cell-based. In short, it runs like this:
as §2

In another series the test system is UoC-B1. In words: Antiproliferative activity against human UOCB1 cells assessed as reduction in cell viability at 1 to 10 uM by CellTiter-Glo assay. It is filed as functional, cell-based. The essentials:
as §1

Calls of active or inactive are those of the source. The rule behind the calls is not given here.

Turning to `CC1=C2CC(C)(C)/C=C/C(=O)/C(C)=C\C3=C[C@H](C)C[C@]3(O2)C1=O` [JATROPHONE], the inhibition entry in the series with K562, in the series with SEM cells, with Raji and in the series on B-ALL [5] was “Active” throughout. For the same compound, the outcome in the series with MCF7 [1] and in the series on MCF7 [3] was inactive. The Activity result in the series with HMEC [2], in the series on HMEC [4] and in the series on PBMC [7] was “Toxic” in each case. In addition, the result in the series with KOPN-8 [6] was Active.
With `CC(=O)O[C@H]1/C2=C/[C@@H](C)C(=O)C[C@H]3[C@@H](/C=C(\C)C(=O)[C@H]2C[C@H]1C)C3(C)C`, the inhibition at 10 µM in the series with KOPN-8 [8] and with KOPN-8 [12] was 5% throughout. The Stability entry in [9], in series [15] and in series [16] was “Stable” throughout. Besides, the outcome with MCF7 [10] and in the series with KOPN-8 [18] was Active. Further, the Activity entry in the series on PBMC [11] is on record as “Non-Toxic”. Further, the IC50 came out at 4.57 µM in the series on B-ALL [13] and 4.26 µM in the series on B-ALL [14]. The result with MDA-MB-231, with KOPN-8 [17] and in the series with KOPN-8 [20] was inactive. The inhibition entry in the series with U2OS and with UoC-B1 was “Active” throughout. For the same compound, the fraction unbound in [19] is 0.16.
